# Source: ChEMBL document CHEMBL5346868 (Eur J Med Chem, 2023)
# Assays:
# Enterovirus A71 [1] = assay: Antiviral activity against human Enterovirus 71 BrCr infected in human RD cells assessed as reduction of virus induced cytopathic effect incubated for 3 days by MTS assay; assay type: functional, organism-based; settings: Enterovirus A, 72 h
# Procedure, shortened: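 Confluent RD cells (EMEM, 10% heat-inactivated FBS) are infected with ~100 CCID50 of EV71 BrCr and treated with a compound dilution series. After 3 days at 37 °C, 5% CO2, residual viability is measured by MTS. EC50 is the concentration giving 50% antiviral effect, from at least 2–3 independent experiments.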
# [2] = Cytotoxicity against human RD cells by MTS assay; assay type: toxicity, cell-based
# Procedure, shortened: (§1)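 Treated, uninfected RD or HeLa cells are run alongside the matching enterovirus CPE assays, with viability read by MTS. CC50 is the concentration giving a 50% adverse effect on host cells.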
# [3] = Selectivity index, ratio of CC50 for human RD cells to EC50 for antiviral activity against human Enterovirus 71; assay type: toxicity; settings: read-out: Ratio CC50/EC50
# Procedure, shortened: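 SI is calculated as CC50 on uninfected RD cells divided by EC50 in the 3-day EV71 BrCr CPE-reduction MTS assay.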
# SARS-CoV-2 = assay: Antiviral activity against SARS-CoV-2 BetaCoV/Belgium/GHB-03021/2020 infected in african green monkey Vero cells assessed as decline in virus induced cytopathogenicity measured after 4 days by argon laser scanning microscopic analysis; assay type: functional, organism-based; settings: Severe acute respiratory syndrome coronavirus 2, BetaCoV/Belgium/GHB-03021/2020, Vero, 96 h
# Zika virus = assay: Antiviral activity against ZIKV MR766 infected in african green monkey Vero E6 cells assessed as decline in virus induced cytopathogenicity measured after 5 days by MTS based microscopic analysis; assay type: functional, organism-based; settings: MR766, Vero C1008, 120 h
# Procedure, shortened: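 Vero E6 cells (10^4/well) are seeded in MEM with 2% FCS and left to adhere overnight. Cells are then infected with ZIKV MR766 (passaged in C6/36 cells) and given 2-fold serial compound dilutions. After 5 days, CPE is scored by MTS and by microscopy of fixed, stained cells. EC50 is the 50% antiviral effect.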
# [4] = Cytotoxicity against african green monkey Vero E6 cells by MTS assay; assay type: toxicity, cell-based, Vero C1008; settings: chlorocebus sabaeus
# Procedure, shortened: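 Cytotoxicity is measured on treated, uninfected Vero E6 cells in parallel with the antiviral assays, using a standard MTS assay. CC50 is the concentration causing a 50% adverse effect on host cells.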
# Coxsackievirus B3 = assay: Antiviral activity against Coxsackievirus B3 infected in african green monkey Vero cells assessed as reduction of virus induced cytopathic effect incubated for 3 days by MTS assay; assay type: functional, organism-based; settings: Enterovirus B, 72 h
# Procedure, shortened: (§2)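 Same setup as the EV71 assay: confluent monolayers (Vero A for CVB3; HeLa for CVA21, EV68, HRV-A02, HRV-B14) are infected with virus and treated with a compound dilution series. Incubation is 3 days at 37 °C, 5% CO2, and residual viability is read by MTS. EC50 is the 50% effective concentration, mean of at least 2 independent experiments.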
# [5] = Cytotoxicity against african green monkey Vero cells by MTS assay; assay type: toxicity, cell-based; settings: chlorocebus sabaeus
# Coxsackievirus A21 = assay: Antiviral activity against Coxsackievirus 21 infected in human HeLa cells assessed as reduction of virus induced cytopathic effect incubated for 3 days by MTS assay; assay type: functional, organism-based; settings: Enterovirus C, 72 h
# Procedure, shortened: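 HeLa cells infected with coxsackievirus A21 (~100 CCID50) and treated with a compound dilution series, as in the EV71 set-up. Incubation was 3 days at 37 °C, 5% CO2, with residual viability quantified by MTS. EC50 is the concentration giving 50% antiviral effect. Values are means of ≥2 independent experiments.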
# enterovirus D68 = assay: Antiviral activity against Human enterovirus 68 infected in human HeLa cells assessed as reduction of virus induced cytopathic effect incubated for 3 days by MTS assay; assay type: functional, organism-based; settings: Enterovirus D, 72 h; procedure, shortened: as §2
# rhinovirus A2 = assay: Antiviral activity against Human rhinovirus 2 infected in human HeLa cells assessed as reduction of virus induced cytopathic effect incubated for 3 days by MTS assay; assay type: functional, organism-based; settings: Rhinovirus A, 72 h; procedure, shortened: as §2
# rhinovirus B14 = assay: Antiviral activity against Human rhinovirus 14 infected in human HeLa cells assessed as reduction of virus induced cytopathic effect incubated for 3 days by MTS assay; assay type: functional, organism-based; settings: Rhinovirus B, 72 h; procedure, shortened: as §2
# [6] = Cytotoxicity against human HeLa cells by MTS assay; assay type: toxicity, cell-based; procedure, shortened: as §1
# Enterovirus A71 [7] = assay: Antiviral activity against human enterovirus 71 infected in african green monkey vero cells; assay type: functional, organism-based; settings: Enterovirus A
# METTL3/METTL14 = METTL3/METTL14 (Homo sapiens, UniProt Q86U44); assay: Inhibition of human recombinant full length METTL3/human N-terminal FLAG-tagged METTL14 expressed in SF9 cells assessed as methyltransferase residual activity using ssRNA 5'-rUrArC rArCrU rCrGrA rUrCrU rGrGrA rCrUrA rArArG rCrUrG rCrUrC -3' as substrate incubated for 20 mins followed by H-SAM addition measured after 2 hrs by radio isotope reaction system analysis
# Procedure, shortened: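 Compound is pre-incubated for 20 min at room temperature, then 1 μM [3H-methyl]SAM is added for 2 h at room temperature. Activity is reported as % remaining, screened at 100 μM, with IC50 from curve fits.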
# METTL3/METTL14, sequence (Q86U44 whole entry): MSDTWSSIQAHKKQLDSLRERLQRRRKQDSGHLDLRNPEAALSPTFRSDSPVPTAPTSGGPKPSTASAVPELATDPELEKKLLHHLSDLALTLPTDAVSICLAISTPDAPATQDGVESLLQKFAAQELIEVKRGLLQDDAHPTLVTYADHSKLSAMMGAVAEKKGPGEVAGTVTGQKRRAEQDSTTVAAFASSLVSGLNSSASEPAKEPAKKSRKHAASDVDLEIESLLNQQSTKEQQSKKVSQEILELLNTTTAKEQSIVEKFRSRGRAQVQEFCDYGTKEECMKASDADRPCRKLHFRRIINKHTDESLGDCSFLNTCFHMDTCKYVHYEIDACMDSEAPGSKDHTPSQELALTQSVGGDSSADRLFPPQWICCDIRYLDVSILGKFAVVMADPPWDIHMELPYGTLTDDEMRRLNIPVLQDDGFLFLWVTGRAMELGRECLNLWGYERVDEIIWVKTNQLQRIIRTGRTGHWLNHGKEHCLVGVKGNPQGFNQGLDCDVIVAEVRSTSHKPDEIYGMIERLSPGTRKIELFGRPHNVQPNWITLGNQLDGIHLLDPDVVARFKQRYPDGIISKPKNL
# METTL3/METTL14, sequence (Q9HCE5 whole entry, further chain): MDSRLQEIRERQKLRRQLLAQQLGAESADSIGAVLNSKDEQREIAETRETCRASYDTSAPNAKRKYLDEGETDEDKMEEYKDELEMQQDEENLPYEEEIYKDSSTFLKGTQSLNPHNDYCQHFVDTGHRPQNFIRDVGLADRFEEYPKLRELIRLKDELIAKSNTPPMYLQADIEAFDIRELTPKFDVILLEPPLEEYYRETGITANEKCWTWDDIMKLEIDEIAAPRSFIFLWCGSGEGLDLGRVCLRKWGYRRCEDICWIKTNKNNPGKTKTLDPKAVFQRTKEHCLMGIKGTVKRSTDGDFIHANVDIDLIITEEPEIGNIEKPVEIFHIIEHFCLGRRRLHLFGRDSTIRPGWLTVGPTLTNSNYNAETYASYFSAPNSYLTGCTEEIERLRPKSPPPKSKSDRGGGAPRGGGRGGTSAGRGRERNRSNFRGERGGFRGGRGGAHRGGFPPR
structure (smiles),measurement,setting,value
OC[C@H]1O[C@@H](n2cnc3c(NCc4cccc(S(F)(F)(F)(F)F)c4)ncnc32)[C@H](O)[C@@H]1O,EC50,Enterovirus A71 [1],0.102 µM
same,CC50,[2],> 100 µM
same,selectivity ratio,[3],> 1280
same,EC50,SARS-CoV-2,> 100 µM
same,EC50,Zika virus,> 100 µM
same,CC50,[4],> 100 µM
same,EC50,Coxsackievirus B3,> 100 µM
same,CC50,[5],> 100 µM
same,EC50,Coxsackievirus A21,31.7 µM
same,EC50,enterovirus D68,> 100 µM
same,EC50,rhinovirus A2,> 100 µM
same,EC50,rhinovirus B14,> 100 µM
same,CC50,[6],88.7 µM
C#C[C@@]1(O)[C@H](O)[C@@H](CO)O[C@H]1n1ccc2c(N)ncnc21,EC50,Enterovirus A71 [7],0.625 µM
OC[C@H]1O[C@@H](n2ccc3c(NCc4cccc(C(F)(F)F)c4)ncnc32)[C@H](O)[C@@H]1O,EC50,Enterovirus A71 [1],0.101 µM
same,CC50,[2],> 100 µM
same,selectivity ratio,[3],> 1070
same,EC50,SARS-CoV-2,> 100 µM
same,EC50,Zika virus,> 100 µM
same,CC50,[4],> 100 µM
same,IC50,METTL3/METTL14,129 µM
same,EC50,Coxsackievirus B3,> 100 µM
same,CC50,[5],> 100 µM
same,EC50,Coxsackievirus A21,19.9 µM
same,EC50,enterovirus D68,91.2 µM
same,EC50,rhinovirus A2,> 100 µM
same,EC50,rhinovirus B14,> 100 µM
same,CC50,[6],> 100 µM
CSC[C@H]1O[C@@H](n2cnc3c(NCc4ccccc4Cl)ncnc32)[C@H](O)[C@@H]1O,EC50,Enterovirus A71 [1],2.61 µM
same,CC50,[2],> 100 µM
same,selectivity ratio,[3],> 38.3
same,EC50,SARS-CoV-2,> 100 µM
same,EC50,Zika virus,> 100 µM
same,CC50,[4],> 100 µM
CSC[C@H]1O[C@@H](n2cnc3c(NCc4ccc(Cl)cc4)ncnc32)[C@H](O)[C@@H]1O,EC50,Enterovirus A71 [1],8.05 µM
same,CC50,[2],> 100 µM
same,selectivity ratio,[3],> 12.1
same,EC50,SARS-CoV-2,> 100 µM
same,EC50,Zika virus,> 100 µM
same,CC50,[4],> 100 µM
OC[C@H]1O[C@@H](n2ccc3c(NCc4cccc(Cl)c4)ncnc32)[C@H](O)[C@@H]1O,EC50,Enterovirus A71 [1],0.065 µM
same,CC50,[2],> 20 µM
same,selectivity ratio,[3],> 301
same,EC50,SARS-CoV-2,> 100 µM
same,EC50,Zika virus,> 100 µM
same,CC50,[4],> 100 µM
same,IC50,METTL3/METTL14,58.8 µM
CSC[C@H]1O[C@@H](n2cnc3c(NC(C)c4ccccc4Cl)ncnc32)[C@H](O)[C@@H]1O (stereo partly specified),EC50,Enterovirus A71 [1],> 100 µM
same,CC50,[2],> 100 µM
same,EC50,SARS-CoV-2,> 100 µM
same,EC50,Zika virus,> 100 µM
same,CC50,[4],> 100 µM
CSC[C@H]1O[C@@H](n2cnc3c(NC(C)c4cccc(Cl)c4)ncnc32)[C@H](O)[C@@H]1O (stereo partly specified),EC50,Enterovirus A71 [1],4.21 µM
same,CC50,[2],44.3 µM
same,selectivity ratio,[3],10.5
same,EC50,SARS-CoV-2,> 100 µM
same,EC50,Zika virus,> 100 µM
same,CC50,[4],50.8 µM
OC[C@H]1O[C@@H](n2cnc3c(NCc4ccc(Cl)cc4)ncnc32)[C@H](O)[C@@H]1O,EC50,Enterovirus A71 [1],0.236 µM
same,CC50,[2],> 100 µM
same,selectivity ratio,[3],> 424
same,EC50,SARS-CoV-2,> 100 µM
same,EC50,Zika virus,> 100 µM
same,CC50,[4],> 100 µM
C[C@H](NP(=O)(OC[C@H]1O[C@@H](n2ccc3c(NCc4cccc(C(F)(F)F)c4)ncnc32)[C@H](O)[C@@H]1O)Oc1ccccc1)C(=O)OCc1ccccc1 (stereo partly specified),EC50,Enterovirus A71 [1],0.6 µM
same,CC50,[2],42.5 µM
same,selectivity ratio,[3],70.8
same,EC50,SARS-CoV-2,> 100 µM
same,CC50,[4],> 100 µM
CC(Nc1ncnc2c1ncn2[C@@H]1O[C@H](CO)[C@@H](O)[C@H]1O)c1ccccc1Cl (stereo partly specified),EC50,Enterovirus A71 [1],> 100 µM
same,CC50,[2],> 100 µM
same,EC50,SARS-CoV-2,> 100 µM
same,EC50,Zika virus,> 100 µM
same,CC50,[4],> 100 µM
COC(=O)[C@H](CCSC[C@H]1O[C@@H](n2cnc3c(NCc4cccc(Cl)c4)ncnc32)[C@H](O)[C@@H]1O)NC(=O)C(F)(F)F,EC50,Enterovirus A71 [1],4.5 µM
same,CC50,[2],> 100 µM
same,selectivity ratio,[3],> 16.9
same,EC50,SARS-CoV-2,> 100 µM
same,EC50,Zika virus,> 100 µM
same,CC50,[4],> 100 µM
same,EC50,Coxsackievirus B3,> 100 µM
same,CC50,[5],> 100 µM
same,EC50,Coxsackievirus A21,54.6 µM
same,EC50,enterovirus D68,> 100 µM
same,EC50,rhinovirus A2,> 100 µM
same,EC50,rhinovirus B14,> 100 µM
same,CC50,[6],> 100 µM
C[C@H](NP(=O)(OC[C@H]1O[C@@H](n2cnc3c(NCc4cccc(C(F)(F)F)c4)ncnc32)[C@H](O)[C@@H]1O)Oc1ccccc1)C(=O)OCc1ccccc1 (stereo partly specified),EC50,Enterovirus A71 [1],0.017 µM
same,CC50,[2],9.18 µM
same,selectivity ratio,[3],542
same,EC50,SARS-CoV-2,> 100 µM
